# SIAE primary – human SIAE inhibitors, primary screen, biochemical, fluorescence polarization, FP-Rh probe, 1536-well HTS; AID 1053197, 2014; actives 0.69% (n = 370,000); SIAE FP-Rh probe binding; Sialate O-acetylesterase (Homo sapiens), Q9HAT2; inhibition, % at 9.66 µM;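 active = inhibition above a cutoff: mean of compounds within the control limits plus 3 SD of those, cut at about 17% in these data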;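 note: 0% = plate median of compound wells and 100% = probe without SIAE protein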
# Target sequence (Q9HAT2 whole entry, looked up): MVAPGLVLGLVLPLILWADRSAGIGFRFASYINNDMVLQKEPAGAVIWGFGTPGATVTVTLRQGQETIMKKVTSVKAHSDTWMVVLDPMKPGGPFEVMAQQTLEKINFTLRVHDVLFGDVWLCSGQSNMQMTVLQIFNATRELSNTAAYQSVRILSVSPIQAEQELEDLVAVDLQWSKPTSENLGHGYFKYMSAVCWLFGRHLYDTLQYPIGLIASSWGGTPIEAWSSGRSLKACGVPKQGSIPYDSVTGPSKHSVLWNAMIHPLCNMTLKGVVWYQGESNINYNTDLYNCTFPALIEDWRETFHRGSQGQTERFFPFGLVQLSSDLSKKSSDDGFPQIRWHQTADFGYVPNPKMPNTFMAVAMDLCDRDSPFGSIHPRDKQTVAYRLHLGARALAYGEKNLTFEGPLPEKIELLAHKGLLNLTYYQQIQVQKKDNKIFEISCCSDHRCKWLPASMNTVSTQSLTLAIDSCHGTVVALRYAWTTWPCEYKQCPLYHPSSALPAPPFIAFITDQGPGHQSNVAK
# mABHD4 FP – ABHD4 inhibitors, primary screen, biochemical, fluorescence polarization, mouse; actives 0.54% (n = 370,000); inhibition, % at 8.92 µM; purified mABHD4, FP-Rh probe fluorescence polarization; (Lyso)-N-acylphosphatidylethanolamine lipase (Mus musculus), Q8VD66; AID 720543, 2013;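 active = inhibition exceeding the mean over every tested compound plus 3 SD, cut at about 30% in these data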;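 note: 0% = plate median of compound wells and 100% = S159A mutant with DMSO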
#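 Test system: mABHD4 protein; Read-out basis: % inhibition; Incubation: 45 min + 60 min at 25 °C; Repeats: single replicate; Technique: fluorescence polarization with parallel and perpendicular emission, 525/598 nm; Compound: 8.92 µM, single dose; Benchmarks: full inhibition S159A mutant plus DMSO, zero as sample-well median.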
# LEDGF integ inh – blockers of LEDGF/p75-dependent integrase strand transfer – biochemical, TR-FRET, high throughput, primary screen; inhibition, % at 3.7 µM; TR-FRET IN-LEDGF/p75 DNA integration, Eu/Cy5; actives 0.64% (n = 370,000); AID 743269, 2014;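 active = inhibition above the screen-wide mean plus 3 SD, cut at about 13% in these data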;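 note: signal is the Cy5 over europium emission ratio at 671 and 618 nm; 0% = plate median of compound wells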
# TDP2 absorb – human TDP2 enzyme inhibitors, primary screen, biochemical, epi absorbance, recombinant enzyme | actives 0.34% (n = 370,000) | inhibition, % at 12.8 µM | T5PNP hydrolysis, p-nitrophenol absorbance 415 nm | Tyrosyl-DNA phosphodiesterase 2 (Homo sapiens), O95551;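 active = inhibition above the mean of all tested compounds plus 3 SD, set per campaign, cut at about 25% in these data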;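 note: 0% = DMSO with enzyme and 100% = buffer with substrate but no TDP2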
#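 Evaluation: % inhibition relative to enzyme-containing and enzyme-free wells. Material: recombinant human TDP2. Benchmarks: enzyme-free and DMSO wells. Timing: enzyme reaction with compound for 2 h at 37 °C. Compound dosing: 12.8 µM only. Measured by: p-Nitrophenol epi absorbance. Reagent: T5PNP substrate at 5 mM, a TopII-DNA adduct mimic. Replication: single well per compound.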
# HTRA1 inh – HTRA1 serine protease inhibitors, primary screen, biochemical, fluorescence polarization, HTS. recombinant HTRA1, FP-rhodamine activity-based probe. Q92743. actives 0.5% (n = 340,000). inhibition, % at 5.96 µM; in the data active = inhibition above about 36%;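 note: 0% = enzyme with DMSO and 100% = wells lacking enzyme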
# TCR CD3 inh – inhibitors of human TCR-CD3 interaction, primary screen, biochemical, fluorescence, TAMRA-labeled TCR probe. inhibition, % at 9.4 µM. AID 651800, 2012. T-cell receptor (TCR). actives 0.37% (n = 360,000);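 note: recombinant mutant TCR 2C K166C tagged with TAMRA read by polarization; 0% = receptor in buffer alone and 100% = receptor with positive control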
# HTRA1 inh conf – HTRA1 protease inhibitors, retest, confirmation, biochemical, fluorescence polarization | shares compounds with HTRA1 inh | recombinant HTRA1, FP-rhodamine activity-based probe | inhibition, % at 5.96 µM | actives 66% (n = 1,600) | AID 540248, 2011;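 active = mean inhibition over three repeats above a set limit taken from the earlier primary screen, cut at about 37% in these data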;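 note: 0% = HTRA1 with DMSO and 100% = wells lacking HTRA1; inhibitors block probe binding so polarization drops and inhibition rises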
# BSA probe FL – compounds interfering with TAMRA-BSA probe, counter-screen for TCR-CD3 interaction inhibitor project, biochemical, fluorescence, TAMRA-labeled BSA | shares compounds with TCR CD3 inh | TAMRA-labeled BSA probe fluorescence counterscreen | inhibition, % at 9.4 µM | actives 10% (n = 1,200); in the data active = inhibition above about 23%;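 note: 0% = buffer low control and 100% = reference high control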
# TCR-CD3 inh conf – TCR-CD3 interaction inhibitors, retest, confirmation, biochemical, fluorescence, TAMRA-labeled TCR probe; TAMRA-labeled TCR probe fluorescence binding assay; inhibition, % at 9.4 µM; AID 652036, 2013; actives 48% (n = 1,200); shares compounds with TCR CD3 inh
# mABHD4 conf – ABHD4 inhibitors, retest, confirmation, biochemical, fluorescence polarization, mouse; shares compounds with mABHD4 FP; purified mABHD4, FP-Rh probe fluorescence polarization; inhibition, % at 8.92 µM; actives 55% (n = 1,800);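 active = mean inhibition across replicates above the hit cutoff set in the primary screen, cut at about 30% in these data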;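 note: 0% = wild-type ABHD4 with DMSO and 100% = catalytically dead S159A mutant with DMSO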
# IN multimer up – HIV-1 IN multimer formation enhancers, counter-screen for LEDGF/p75 integration inhibitor project, biochemical, TR-FRET; activation, % at 7.7 µM; AID 1053131, 2014; shares compounds with LEDGF integ inh; TR-FRET HIV-1 integrase multimerization; actives 17% (n = 2,000); in the data active = activation above about 8.9%
# TRFRET interf – TR-FRET optical interference artefacts, confirmation, artefact control for LEDGF/p75-dependent integration inhibitor project, biochemical, HIV-1 IN multimerization; shares compounds with LEDGF integ inh; TR-FRET optical interference counterscreen; inhibition, % at 7.7 µM; 2,000 tested, under 10 active; AID 1053135, 2014;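 active = inhibition above the mean over all tested compounds plus 3 SD, which no compound reached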;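 note: 0% = integrase with antibodies and DMSO and 100% = antibodies without integrase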
# LEDGF integ conf – inhibitors of HIV-1 IN-LEDGF/p75 DNA integration, confirmation, biochemical, TR-FRET. shares compounds with LEDGF integ inh. TR-FRET LEDGF/p75-dependent HIV-1 integration. inhibition, % at 3.7 µM. actives 36% (n = 2,000). AID 1053136, 2014; in the data active = inhibition above about 14%
# SIAE inh conf – human SIAE inhibitors, retest, confirmation, biochemical, fluorescence polarization, FP-Rh probe, triplicate; SIAE FP-Rh activity-based probe; actives 13% (n = 2,300); shares compounds with SIAE primary; inhibition, % at 9.66 µM;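 active = mean inhibition of the replicates above the hit cutoff set in the primary screen, cut at about 17% in these data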;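 note: 0% = SIAE with DMSO and probe and 100% = probe without SIAE; inhibitors lower polarization as more probe stays unbound to SIAE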
# Active calls of the source: *; . = no result given. Sampled rows, rich in hits. Any-hit rate of the full collection: about 2.2%. Cut-off read from the data, not from the text of the source, unless noted: active = inhibition above about 19%; inactive = the rest.
SMILES,SIAE primary,mABHD4 FP,LEDGF integ inh,TDP2 absorb,HTRA1 inh,TCR CD3 inh,HTRA1 inh conf,mABHD4 conf,IN multimer up,TRFRET interf,LEDGF integ conf,SIAE inh conf,others
O=S(=O)(Nc1ccc(N=Nc2ccc(O)c3ccccc23)cc1)c1ccccc1,36*,-3,2,3,44*,2,31,.,.,.,.,-38,
Cc1cc(Nc2cc(C(F)(F)F)cc(C(F)(F)F)c2)cc(=O)n1-c1cc(C(F)(F)F)cc(C(F)(F)F)c1,1,-2,-5,-5,.,8,.,.,.,.,.,.,
Cc1cc2nc3c(=O)[nH]c(=S)[nH]c3nc2cc1NC(=O)C(F)(F)F,21*,65*,74*,3,46*,70*,3,18,12*,-42,5,8,BSA probe FL=-2;TCR-CD3 inh conf=9
Nc1ccc(Nc2ccccc2)c(S(=O)(=O)O)c1,10,63*,19*,-6,58*,22*,15,44*,10*,-53,11,.,BSA probe FL=-3;TCR-CD3 inh conf=9
O=C(Cc1ccc(NC(=O)C2CCN(C(=O)C3CCCCC3)CC2)cc1)Nc1ccc(C(=O)N2CCOCC2)cc1,-10,-11,0,-17,4,4,.,.,.,.,.,.,
CCCc1nn(-c2ccccc2)c2c1C(c1cccs1)C(C#N)=C(N)O2 (configuration not stated),9,10,-2,14,4,4,.,.,.,.,.,.,
Oc1ccc(N=Nc2ccc3c(c2)OCCO3)c2cccnc12,20*,18,3,3,50*,5,69*,.,.,.,.,13,
Nc1ccc(O)c(-c2nc3ccccc3s2)c1,9,29,-4,-6,25,5,.,.,.,.,.,.,
COc1ccc(C(=O)CSc2nnc(-c3ccco3)c(-c3ccco3)n2)cc1,19*,19,15*,11,37*,16,-4,.,13*,-47,41*,7,
O=c1c2ccccc2c2ccccc2c(=O)n1-c1ccccc1,-1,8,0,9,2,-1,.,.,.,.,.,.,
CS(=O)(=O)c1ccc(Cl)c(NC(=O)COC(=O)CCN2C(=O)C3CC=CCC3C2=O)c1 (configuration not stated),4,8,2,15,4,-2,.,.,.,.,.,.,
CC1CCC2(CCC(=O)N2CCCOC(=O)Nc2cccc(C(F)(F)F)c2)CC1 (configuration not stated),7,10,-2,-3,.,.,.,.,.,.,.,.,
S=C(Nc1ccc(Nc2ccccc2)cc1)Nc1ccccn1,32*,6,7,-14,38*,0,40*,.,.,.,.,3,
COc1ccc(Cn2cc(CN3[C@@H](C)COc4cc(Br)ccc4S3(=O)=O)nn2)cc1,7,0,-4,-10,.,.,.,.,.,.,.,.,
Cc1nc(S/C(=C/c2ccc(-c3ccc(C(=O)O)cc3)o2)C(=O)O)n[nH]1,-16,22,4,-2,1,68*,.,.,.,.,.,.,BSA probe FL=-7;TCR-CD3 inh conf=51*
COC(=O)[C@]12C[C@H](CC(=O)NCC3CCCCC3)C(=O)N(CCC3=CCCCC3)C1=C[C@H](C(C)C)O[C@@H]2C1CC1,-3,3,-5,-5,.,.,.,.,.,.,.,.,
Oc1ccc(NCc2ccccc2OCc2ccccc2F)cc1,34*,49*,5,16,63*,11,21,50*,.,.,.,10,
Cc1cc2cc(CNS(=O)(=O)c3ccccc3)ccc2n1C,17*,37*,6,-7,51*,50*,25,4,.,.,.,0,BSA probe FL=7;TCR-CD3 inh conf=19
CNCc1ccccc1Sc1ccc(O)c(O)c1,10,35*,14*,-1,62*,11,57*,50*,3,-13,10,.,
O=C1Nc2ccccc2/C1=N\N=C\c1ccc(O)c(O)c1,4,48*,45*,-12,49*,32*,78*,44*,37*,-132,81*,.,BSA probe FL=-15;TCR-CD3 inh conf=41*
NC(=O)c1sc(=S)n2c1[nH]c(=O)c1sccc12,-26,7,-7,5,-2,-2,.,.,.,.,.,.,
C[C@H]1[C@@H](c2ccccc2)Oc2ccc(Cl)cc2S(=O)(=O)N1Cc1cccc(Cl)c1,-7,-5,2,0,.,2,.,.,.,.,.,.,
C/C(=N\NC(=O)c1cc2ccccc2cc1O)c1ccc(C)o1,24*,28,3,-11,47*,1,23,.,.,.,.,-2,
CCN(CC)S(=O)(=O)c1ccc(C(=O)NCc2ccc3c(c2)cc(C)n3C)cc1,28*,104*,7,-17,0,74*,.,0,.,.,.,-4,BSA probe FL=-5;TCR-CD3 inh conf=-1
